Assay [1] concerns Erythrocyte. Kind of assay: Inhibition of AAPH-induced ram erythrocyte hemolysis at 0.0312 g/L. The assay is classed as functional. Conditions: Ovis aries. In outline: (§1)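 Erythrocytes from a male ram (churra galega transmontana) washed three times in 10 mM PBS pH 7.4. A 20% suspension combined with 200 mM AAPH in PBS and methanolic compound at different concentrations, shaken gently 3 h at 37 C. Diluted with PBS, centrifuged, supernatant A540 read. % inhibition set against the AAPH control without compound. Triplicate means; EC50 from the plot; L-ascorbic acid as standard.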

The nature of assay [2]: Antioxidant activity assessed as inhibition of lipid peroxidation at 0.125 g/L after 2 hrs by beta carotene bleaching method. Type of assay: functional. In outline:
(§2)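 β-Carotene linoleate emulsion (β-carotene dissolved in chloroform) incubated with compound at 50 C in a water bath. A470 read at time zero, then every 20 min until the control lost colour; a blank without β-carotene was subtracted. Activity = (β-carotene after 2 h / initial β-carotene) × 100. Triplicate means; EC50 taken from the activity % versus concentration plot.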

Assay [3] relates to Erythrocyte. Kind of assay: Inhibition of AAPH-induced ram erythrocyte hemolysis at 0.250 g/L. Type of assay: functional. Conditions: Ovis aries. The gist of the method:
as §1

In assay [4] the test system is Erythrocyte. Description: Inhibition of AAPH-induced ram erythrocyte hemolysis. Conditions: Ovis aries. The assay is classed as functional, cell-based. In outline:
as §1

Assay [5] in a line: Antioxidant activity assessed as inhibition of lipid peroxidation at 0.0625 g/L after 2 hrs by beta carotene bleaching method. Type of assay: functional. The gist of the method:
as §2

In assay [6] the test system is Erythrocyte. Description: Inhibition of AAPH-induced ram erythrocyte hemolysis at 0.0156 g/L. The assay is classed as functional. Conditions: Ovis aries. In outline:
as §1

A short description of assay [7]: Antioxidant activity assessed as inhibition of lipid peroxidation at 0.250 g/L after 2 hrs by beta carotene bleaching method. Type of assay: functional. In outline:
as §2

Assay [8] in a line: Antioxidant activity assessed as reduction of ferric cyanide complex by reducing power assay. Type of assay: functional. The gist of the method: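 Oyaizu method: methanolic compound at various concentrations mixed with sodium phosphate buffer (200 mmol/L, pH 6.6) and 1% potassium ferricyanide, held 20 min at 50 C. 10% TCA added, then centrifuged. Supernatant diluted with water, 0.1% FeCl3 added, A700 read. Triplicate means; EC50 = concentration giving absorbance 0.5, from the A700 versus concentration plot. Standards: BHA, BHT, ascorbic acid.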

A short description of assay [9]: Antioxidant activity assessed as inhibition of lipid peroxidation after 2 hrs by beta carotene bleaching method. Type of assay: functional. The gist of the method:
as §2

Assay [10] relates to Erythrocyte. Description: Inhibition of AAPH-induced ram erythrocyte hemolysis at 0.0625 g/L. Type of assay: functional. Conditions: Ovis aries. The gist of the method:
as §1

The subject of assay [11] is Radical scavenging activity. Description: Antioxidant activity assessed as DPPH radical scavenging activity at 0.0312 g/L. The assay is classed as functional. In outline:
(§3)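 Compound in methanol (0.3 mL, various concentrations) mixed with methanolic DPPH ([…] stock, 2.7 mL), shaken and held 60 min in the dark. Absorbance read at 517 nm. %RSA = [(ADPPH − AS)/ADPPH] × 100. Means of three independent samples. EC50 (50% scavenging) taken from the plot of %RSA against concentration; BHA and BHT as standards.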
On the technique in general: The DPPH test is a chemical assay of radical scavenging.

The test system of assay [12] is Erythrocyte. Kind of assay: Inhibition of AAPH-induced ram erythrocyte hemolysis at 0.125 g/L. Conditions: Ovis aries. The assay is classed as functional. The gist of the method: as §1
The subject of assay [13] is Radical scavenging activity. Description: Antioxidant activity assessed as DPPH radical scavenging activity at 0.0625 g/L. Type of assay: functional. In outline:
as §3

Assay [14] relates to Radical scavenging activity. Kind of assay: Antioxidant activity assessed as DPPH radical scavenging activity. Type of assay: functional. The gist of the method:
as §3

The test system of assay [15] is Radical scavenging activity. Description: Antioxidant activity assessed as DPPH radical scavenging activity at 0.125 g/L. The assay is classed as functional. The gist of the method:
as §3

Assay [16] concerns Radical scavenging activity. Description: Antioxidant activity assessed as DPPH radical scavenging activity at 0.0156 g/L. The assay is classed as functional. The gist of the method:
as §3

Assay [17] is described as follows: Antioxidant activity assessed as inhibition of lipid peroxidation at 0.0156 g/L after 2 hrs by beta carotene bleaching method. Type of assay: functional. The gist of the method: as §2
A short description of assay [18]: Antioxidant activity assessed as inhibition of lipid peroxidation at 0.0312 g/L after 2 hrs by beta carotene bleaching method. Type of assay: functional. In outline:
as §2

In assay [19] the test system is Radical scavenging activity. Description: Antioxidant activity assessed as DPPH radical scavenging activity at 0.250 g/L. Type of assay: functional. In outline: as §3
Assay [20] has as its system Erythrocyte. Kind of assay: Inhibition of AAPH-induced ram erythrocyte hemolysis at 1 g/L. The assay is classed as functional. Conditions: Ovis aries. In outline:
as §1

Assay [21] is described as follows: Antioxidant activity assessed as inhibition of lipid peroxidation at 2 g/L after 2 hrs by beta carotene bleaching method. Type of assay: functional. In outline:
as §2

Drawing on ChEMBL document CHEMBL1146338, “Synthesis and antioxidant activity evaluation of new 7-aryl or 7-heteroarylamino-2,3-dimethylbenzo[b]thiophenes obtained by Buchwald-Hartwig C-N cross-coupling” (Bioorg Med Chem, 2007), this text covers inhibition, EC50 and Activity for eight compounds.

Converted amounts (≈) assume the structure as drawn.

For orientation: inhibition means the percentage by which the read-out fell short of the control. As usually defined, the EC50 is the concentration needed to bring the measured effect to its halfway point. The compound `COc1ccc(Nc2cccc3c(C)c(C)sc23)cc1` returned an inhibition at 31.2 µg/mL in the assay on Erythrocyte [1] of 61.2%. The inhibition in assay [2] worked out at 100%; in [5], 99.7%; in [7], 100%; in assay [17], 92.3%; in assay [18], 96.8%. 250 µg/mL produced 66.7% inhibition in the assay with Erythrocyte [3]. The EC50 is 21.4 mg/L (≈ 75.5 µM) in the assay with Erythrocyte [4], 21.6 mg/L (≈ 76.2 µM) in [8], 8.45 mg/L (≈ 29.8 µM) in assay [9] and 14 mg/L (≈ 49.4 µM) in assay [14]. This compound also showed an inhibition at 15.6 µg/mL in the assay on Erythrocyte [6] of 43.4%. In the assay with Erythrocyte [10], the inhibition at 62.5 µg/mL was 65.1%. The Activity in [11] turned out to be 85.8%; in assay [13], 88.4%; in assay [15], 91.1%; in [16], 55.8%; in assay [19], 93.3%. Besides, 125 µg/mL produced 65.9% inhibition in the assay on Erythrocyte [12].

The compound `Cc1sc2c(Nc3cccnc3)cccc2c1C` yielded an inhibition at 31.2 µg/mL with Erythrocyte [1] of 56.8%. For the same compound, the inhibition in assay [2] is 76.1%; in assay [5] it was 70.9%; in assay [7], 86.2%; in [17] it was 48.1%; in assay [18] it was 65.4%. Besides, in the assay on Erythrocyte [3], 250 µg/mL produced 74.1% inhibition. The EC50 was 24.1 mg/L (≈ 94.7 µM) in the assay with Erythrocyte [4], more than 250 mg/L in assay [8], 17.3 mg/L (≈ 68 µM) in [9] and more than 250 mg/L in assay [14]. In the assay on Erythrocyte [6], 15.6 µg/mL produced 41.8% inhibition. Moreover, testing at 62.5 µg/mL in the assay with Erythrocyte [10] gave an inhibition of 66.9%. Also, the Activity in assay [11] was found to be 2.8%; in [13], 5.5%; in assay [15] it was 9%; in assay [16] it was 2.5%; in assay [19] it was 15.5%. Also, the inhibition at 125 µg/mL with Erythrocyte [12] amounted to 69.3%.

`O=C1O[C@H]([C@@H](O)CO)C(O)=C1O` [ASCORBIC ACID]: the inhibition at 1000 µg/mL in the assay with Erythrocyte [20] was determined as 94.6%.

With `COc1cccc(Nc2cccc3c(C)c(C)sc23)c1`, testing at 31.2 µg/mL in the assay on Erythrocyte [1] gave an inhibition of 44.3%. The inhibition was 82.6% in [2]; 68.9% in assay [5]; 84.8% in assay [7]; 56.8% in assay [17]; 62.9% in assay [18]. The same compound registered an inhibition at 250 µg/mL in the assay on Erythrocyte [3] of 66.7%. Besides, the EC50 in the assay on Erythrocyte [4] is 44.2 mg/L (≈ 156 µM); in assay [8], 98.7 mg/L (≈ 348 µM); in [9] it was 13.7 mg/L (≈ 48.3 µM); in [14], more than 250 mg/L. Moreover, the inhibition at 15.6 µg/mL with Erythrocyte [6] stood at 40.3%. For the same compound, the inhibition at 62.5 µg/mL in the assay with Erythrocyte [10] is 58%. In addition, the Activity in assay [11] was 13.4%; in assay [13] it was 13.5%; in assay [15], 22.2%; in [16], 7.9%; in assay [19], 28.4%. Moreover, in the assay on Erythrocyte [12], testing at 125 µg/mL gave an inhibition of 63.1%.

In the assay on Erythrocyte [1], `COc1ccc(Nc2cccc3c(C)c(C)sc23)cc1OC` came in with an inhibition at 31.2 µg/mL of 58.3%. Further, the inhibition came to 100% in assay [2]; 100% in assay [5]; 100% in [7]; 89.3% in assay [17]; 91.4% in assay [18]. In addition, in the assay on Erythrocyte [3], the inhibition at 250 µg/mL is 62.9%. Further, the EC50 in the assay on Erythrocyte [4] was 18.9 mg/L (≈ 60.3 µM); in [8] it was 22.7 mg/L (≈ 72.4 µM); in assay [9], 8.73 mg/L (≈ 27.9 µM); in assay [14] it was 17.3 mg/L (≈ 55.2 µM). The compound also gave an inhibition at 15.6 µg/mL with Erythrocyte [6] of 47.8%. At 62.5 µg/mL the inhibition in the assay on Erythrocyte [10] was 61.2%. Further, the Activity in assay [11] worked out at 72.4%; in assay [13], 86.9%; in assay [15], 92.1%; in assay [16], 47.3%; in assay [19], 94.7%. In addition, the inhibition at 125 µg/mL in the assay on Erythrocyte [12] came out at 62.1%.

Take `Cc1sc2c(Nc3ccccn3)cccc2c1C`: the inhibition at 31.2 µg/mL with Erythrocyte [1] turned out to be 44.5%. For the same compound, the inhibition in assay [2] turned out to be 45.9%; in [5] it was 45.8%; in assay [7], 47.2%; in assay [17] it was 40.7%; in [18], 42.9%. For the same compound, the inhibition at 250 µg/mL with Erythrocyte [3] came out at 69.5%. Besides, the EC50 in the assay on Erythrocyte [4] is 51.4 mg/L (≈ 202 µM); in assay [8], more than 250 mg/L; in assay [9], more than 250 mg/L; in [14] it was more than 250 mg/L. The same compound registered an inhibition at 15.6 µg/mL with Erythrocyte [6] of 38.4%. For the same compound, at 62.5 µg/mL the inhibition with Erythrocyte [10] was 53%. Further, the Activity in assay [11] was found to be 2.6%; in assay [13], 4.9%; in assay [15], 8.8%; in assay [16], 0.4%; in assay [19], 9%. Also, testing at 125 µg/mL in the assay on Erythrocyte [12] gave an inhibition of 64.6%.

In turn, `Cc1sc2c(Nc3ccc(C#N)cc3)cccc2c1C` yielded an inhibition at 31.2 µg/mL with Erythrocyte [1] of 59.4%. The inhibition was found to be 71% in [2]; 69% in assay [5]; 79.6% in assay [7]; 49.6% in assay [17]; 67.3% in assay [18]. In the assay with Erythrocyte [3], this compound registered an inhibition at 250 µg/mL of 66.4%. Besides, the EC50 is 18 mg/L (≈ 64.7 µM) in the assay with Erythrocyte [4], more than 250 mg/L in assay [8], 16 mg/L (≈ 57.5 µM) in [9] and more than 250 mg/L in [14]. In addition, in the assay on Erythrocyte [6], the inhibition at 15.6 µg/mL worked out at 48.3%. In the assay on Erythrocyte [10], this compound gave an inhibition at 62.5 µg/mL of 62.1%. In addition, the Activity in assay [11] is 0%; in [13] it was 0%; in assay [15], 0.5%; in assay [16] it was 0%; in assay [19], 3.1%. 125 µg/mL produced 62.6% inhibition in the assay with Erythrocyte [12].

As for `CC(C)(C)c1cc(O)ccc1O`, the inhibition in assay [21] turned out to be 82.2%.
